Assay results reported in ChEMBL document CHEMBL3091412, “Discovery of an irreversible HCV NS5B polymerase inhibitor” (Bioorg Med Chem Lett, 2013).

Assays:
Hepatitis C virus = assay: Antiviral activity against HCV Con1 in eplicon cells after 3 days by RT-PCR analysis; assay type: functional, organism-based, Hepacivirus hominis; conditions: isolate Con1, 72 h
How it was run: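 HCV 1b-Con1 replicon cells seeded at 5000 cells/well one day before treatment; inhibitor in DMSO added as 10 serial twofold dilutions in duplicate (final 0.5% DMSO, 5% FBS). Harvested 3 days post dosing; replicon RNA quantified by real-time RT-PCR (Taqman), GAPDH RNA as endogenous control; EC50 calculated.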

[1] = Irreversible inhibition of HCV1b NS5B delta21 polymerase by radiolabeled nucleotide incorporation assay; design: species or system Hepatitis C virus subtype 1b

SMILES | EC50 (Hepatitis C virus) [nM] | IC50 [1] [nM]
Cc1ccc2nc(Cl)c(Cn3c(C(=O)O)c(-c4ccc[nH]c4=O)c4cc(C)c(F)cc43)cc2c1 | 25 | 20
Cc1cc2c(-c3ccc[nH]c3=O)c(C(=O)O)n(Cc3cnc4ccccc4c3Cl)c2cc1F | 20 | 6
Cc1cc2c(-c3ccc[nH]c3=O)c(C(=O)O)n(Cc3c(Cl)nc4ccccc4c3Cl)c2cc1F | > 1000 | 60
